Laboratory results published in ChEMBL document CHEMBL4270645, “Structure-activity relationship study of hypoxia-activated prodrugs for proteoglycan-targeted chemotherapy in chondrosarcoma” (Eur J Med Chem, 2018).
pIC50, pKd: −log10 of the molar value. The source made the active and inactive calls. The calls are words filed in the database; no cut-off is given here.

Experiments:
[1] = Chemical stability in 3 equiv sodium dithionite/CH3CN,/cacodylate buffer at pH 7.4 at 37 degC after 24 hrs by 31P NMR analysis; type: physicochemical; settings: pH 7.4, 24 h
[2] = Chemical stability in pH 7.4 sodium phosphate buffer assessed as drug metabolism at 17 uM at 37 degC after 24 hrs by RP-HPLC analysis; type: physicochemical; settings: read-out: Drug metabolism
How it was run: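 Prodrug at 17 µM in 10 mM sodium phosphate pH 7.4 with 0.13% DMSO, 37°C. Aliquots over 24 h run directly on C18 RP-HPLC (H2O/ACN gradient with 15 mM TFA). Remaining prodrug calculated from peak area at 322 nm.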

H-EMC-SS [3] = experiment: Antiproliferative activity against human HEMC-SS cells treated for 24 hrs under normoxic condition followed by compound wash-out and incubated under normoxic condition for 48 hrs by alamar blue assay; type: cell-based
How it was run: (§1)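 HEMC-SS chondrosarcoma cells (DMEM/F12, 10% FCS, gentamicin) seeded 20.10^3/well, adhered overnight; drug dilution series added, final DMSO 0.5%. Exposed 24 h under normoxia (21% O2, 5% CO2, 37°C) or hypoxia (N2, O2<0.3%, 37°C), then washed with PBS and grown 48 h in normoxia. AlamarBlue viability; IC50 = 50% growth inhibition; at least triplicate, mean ± SD.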

[4] = Prodrug activation in 3 equiv sodium dithionite/CH3CN,/cacodylate buffer at pH 7.4 assessed as bis(2-chloroethyl)phosphoramidate anion formation by measuring half life at 37 degC by 31P NMR analysis; type: physicochemical
How it was run: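 Incubation with 3 equiv sodium dithionite in CH3CN/0.1 M cacodylate buffer pH 7.4, probe at 37°C. 31P NMR spectra over 24 h against coaxial Ph3PO reference (26 ppm). Parent loss and phosphoramidate anion formation quantified from peak areas; average of two runs.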

H-EMC-SS [5] = experiment: Selectivity index, ratio of IC50 for human HEMC-SS cells under normoxic condition to IC50 for human HEMC-SS cells under hypoxic condition; type: functional
[6] = Stability in rabbit plasma at 37 degC after 24 hrs by 31P NMR analysis; type: ADME, cell-free, Oryctolagus cuniculus
How it was run: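 Heparinised rabbit blood centrifuged (4°C, 1300 g, 10 min) to give plasma. About 10 mg prodrug in 90 µL CH3CN plus 330 µL plasma, followed by 31P NMR at 37°C over 24 h; peak areas, average of two runs.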

[7] = target: Aggrecan core protein (Bos taurus) (UniProt P13608); experiment: Binding affinity to bovine articular cartilage aggrecan at 500 uM by SPR analysis
How it was run: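 Aggrecan immobilised on sensor chip, free sites blocked with 1 M ethanolamine pH 8.5. Primary screen as binding level at 500 µM analyte in HBS-P+ running buffer, 30 µL/min, 600 s association, 200 s dissociation. Response corrected against a flow cell without aggrecan; regeneration with 2 M NaCl, 150 s.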

Aggrecan core protein = Aggrecan core protein (Bos taurus, UniProt P13608); experiment: Binding affinity to bovine articular cartilage aggrecan by SPR analysis
H-EMC-SS [8] = experiment: Antiproliferative activity against human HEMC-SS cells treated for 24 hrs under hypoxic condition followed by compound wash-out and incubated under normoxic condition for 48 hrs by alamar blue assay; type: functional, cell-based; how it was run: as §1
[9] = Prodrug activation in pH 7.4 PBS buffer assessed as 15 to 25 ug/ml Escherichia coli nitroreductase-mediated bis(2-chloroethyl)phosphoramidate anion formation by measuring half life at 37 degC in presence of NADPH by RP-HPLC analysis; settings: isolated protein
How it was run: (§2)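 Recombinant E. coli nitroreductase (final 25 or 15 µg/mL) with prodrug 17 µM and NADPH 0.9 mM final, in 10 mM sodium phosphate pH 7.4, 37°C. Aliquots over 2 h run on C18 RP-HPLC; remaining prodrug from peak area at 322 nm. Enzyme-free NADPH controls run in parallel.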

[10] = Prodrug activation in pH 7.4 PBS buffer assessed as 25 ug/ml Escherichia coli nitroreductase-mediated corresponding phosphoramidate anion formation by measuring half life at 37 degC in presence of NADPH by RP-HPLC analysis; settings: isolated protein; how it was run: as §2
[11] = Prodrug activation in pH 7.4 PBS buffer assessed as 15 ug/ml Escherichia coli nitroreductase-mediated corresponding phosphoramidate anion formation by measuring half life at 37 degC in presence of NADPH by RP-HPLC analysis; settings: isolated protein; how it was run: as §2

Sequence of Aggrecan core protein (P13608 whole entry): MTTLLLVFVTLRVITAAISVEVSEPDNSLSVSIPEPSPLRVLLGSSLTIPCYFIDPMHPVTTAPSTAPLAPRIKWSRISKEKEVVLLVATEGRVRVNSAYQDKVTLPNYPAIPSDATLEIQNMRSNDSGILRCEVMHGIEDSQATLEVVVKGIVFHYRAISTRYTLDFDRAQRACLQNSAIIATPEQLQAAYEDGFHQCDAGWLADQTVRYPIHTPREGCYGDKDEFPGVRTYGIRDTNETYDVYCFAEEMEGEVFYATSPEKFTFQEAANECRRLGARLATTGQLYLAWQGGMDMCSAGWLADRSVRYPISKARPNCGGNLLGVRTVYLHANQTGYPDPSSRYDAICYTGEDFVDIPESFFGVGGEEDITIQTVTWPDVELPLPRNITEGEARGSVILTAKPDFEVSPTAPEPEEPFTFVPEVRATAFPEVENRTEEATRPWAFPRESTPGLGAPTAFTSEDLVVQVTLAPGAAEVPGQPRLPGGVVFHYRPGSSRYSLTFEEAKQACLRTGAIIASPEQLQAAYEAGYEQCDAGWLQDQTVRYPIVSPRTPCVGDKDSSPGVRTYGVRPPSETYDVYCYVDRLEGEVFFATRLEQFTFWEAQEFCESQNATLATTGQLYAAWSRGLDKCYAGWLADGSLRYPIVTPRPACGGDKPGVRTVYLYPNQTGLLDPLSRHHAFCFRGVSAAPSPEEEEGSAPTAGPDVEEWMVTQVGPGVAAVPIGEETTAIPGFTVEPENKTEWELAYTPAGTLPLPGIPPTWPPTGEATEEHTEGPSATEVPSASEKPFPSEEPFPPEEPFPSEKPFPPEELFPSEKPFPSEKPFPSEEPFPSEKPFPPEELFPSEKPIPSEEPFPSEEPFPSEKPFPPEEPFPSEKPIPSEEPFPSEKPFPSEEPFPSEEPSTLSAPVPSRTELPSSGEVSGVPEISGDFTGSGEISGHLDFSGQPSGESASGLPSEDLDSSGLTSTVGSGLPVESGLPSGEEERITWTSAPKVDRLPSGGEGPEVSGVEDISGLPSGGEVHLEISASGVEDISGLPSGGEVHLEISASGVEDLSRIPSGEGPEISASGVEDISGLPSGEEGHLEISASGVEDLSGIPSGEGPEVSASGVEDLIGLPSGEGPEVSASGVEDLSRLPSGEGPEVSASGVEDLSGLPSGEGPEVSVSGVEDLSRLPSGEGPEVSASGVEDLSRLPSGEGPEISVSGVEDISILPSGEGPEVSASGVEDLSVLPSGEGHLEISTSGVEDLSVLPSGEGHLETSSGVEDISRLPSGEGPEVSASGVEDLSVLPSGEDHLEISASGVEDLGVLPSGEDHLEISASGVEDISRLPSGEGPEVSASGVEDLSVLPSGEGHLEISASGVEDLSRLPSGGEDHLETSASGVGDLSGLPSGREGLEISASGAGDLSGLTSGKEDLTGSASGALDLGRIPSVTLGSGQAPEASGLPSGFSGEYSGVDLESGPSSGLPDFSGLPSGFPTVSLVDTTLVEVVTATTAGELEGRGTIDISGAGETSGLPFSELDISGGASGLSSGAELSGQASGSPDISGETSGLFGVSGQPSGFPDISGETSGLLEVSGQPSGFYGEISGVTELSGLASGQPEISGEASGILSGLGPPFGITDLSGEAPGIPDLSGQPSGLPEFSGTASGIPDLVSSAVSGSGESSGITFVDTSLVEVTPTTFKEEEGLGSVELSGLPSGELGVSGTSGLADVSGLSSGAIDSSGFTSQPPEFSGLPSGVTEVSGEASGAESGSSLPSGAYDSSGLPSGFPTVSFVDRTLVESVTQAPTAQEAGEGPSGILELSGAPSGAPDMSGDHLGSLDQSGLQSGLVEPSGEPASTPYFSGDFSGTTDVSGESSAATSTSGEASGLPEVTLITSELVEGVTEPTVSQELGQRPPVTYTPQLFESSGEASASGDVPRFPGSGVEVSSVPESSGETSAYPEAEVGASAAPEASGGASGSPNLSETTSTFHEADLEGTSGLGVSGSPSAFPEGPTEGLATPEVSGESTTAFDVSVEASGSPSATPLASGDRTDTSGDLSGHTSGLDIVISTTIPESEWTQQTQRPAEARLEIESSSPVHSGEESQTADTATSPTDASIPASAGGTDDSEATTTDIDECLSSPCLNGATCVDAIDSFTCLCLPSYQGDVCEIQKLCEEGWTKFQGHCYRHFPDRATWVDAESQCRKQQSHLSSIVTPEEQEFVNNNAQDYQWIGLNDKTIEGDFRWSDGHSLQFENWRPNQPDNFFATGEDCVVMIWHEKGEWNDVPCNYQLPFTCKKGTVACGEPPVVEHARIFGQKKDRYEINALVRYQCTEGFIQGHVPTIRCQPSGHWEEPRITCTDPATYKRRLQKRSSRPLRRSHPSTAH
Sequence of Aggrecan core protein (Bos taurus) (P13608 whole entry): as above

Question: What does the source list for `CC[N+](C)(CCCCNP(=O)(OCc1cnc([N+](=O)[O-])n1C)N(CCCl)CCCl)Cc1ccccc1.[I-]` (stereo not drawn)?
Answer: Stability [1]: Stable; degraded at 24 h, 17 µM [2]: < 5%; pIC50 (H-EMC-SS [3]): 4.39; t1/2 [4]: < 2 min; Ratio IC50 (H-EMC-SS [5]): 24; Stability [6]: Stable; Activity [7]: Active; pKd (Aggrecan core protein): 2.68; pIC50 (H-EMC-SS [8]): 5.77; t1/2 [9]: < 1 min

Question: What does the source list for `Cn1c(COP(=O)(NCCC[N+](C)(C)C)N(CCCl)CCCl)cnc1[N+](=O)[O-].[I-]` (stereo not drawn)?
Answer: t1/2 [10]: 5 min; pIC50 (H-EMC-SS [3]): 4.53; Ratio IC50 (H-EMC-SS [5]): 7; t1/2 [11]: 15 min; Activity [7]: Active; pKd (Aggrecan core protein): 2.89; pIC50 (H-EMC-SS [8]): 5.37

Question: With `Cn1c(COP(=O)(NCC[N+](C)(C)Cc2ccccc2)N(CCCl)CCCl)cnc1[N+](=O)[O-].[I-]` (stereo not drawn) as the molecule, how does the pIC50 (H-EMC-SS [3]) read?
Answer: 5.19

Question: And the “Ratio IC50” value (H-EMC-SS [5])?
Answer: 6

Question: And the Activity [7]?
Answer: Active

Question: And the pKd (Aggrecan core protein)?
Answer: 2.54

Question: What about the pIC50 (H-EMC-SS [8]) of the same molecule?
Answer: 5.96

Question: What does the source list for `CC[N+](C)(CCCNP(=O)(OCc1cnc([N+](=O)[O-])n1C)N(CCCl)CCCl)Cc1ccccc1.[I-]` (stereo not drawn)?
Answer: pIC50 (H-EMC-SS [3]): 4.68; Ratio IC50 (H-EMC-SS [5]): 10; pIC50 (H-EMC-SS [8]): 5.68

Question: With `Cn1c(COP(=O)(NCCC[N+](C)(C)Cc2ccccc2)N(CCCl)CCCl)cnc1[N+](=O)[O-].[I-]` (stereo not drawn) as the molecule, how does the pIC50 (H-EMC-SS [3]) read?
Answer: 5.27

Question: What about the “Ratio IC50” value (H-EMC-SS [5]) of the same molecule?
Answer: 14

Question: What about the Activity [7] of the same molecule?
Answer: Active

Question: What about the pKd (Aggrecan core protein) of the same molecule?
Answer: 2.52

Question: And the pIC50 (H-EMC-SS [8])?
Answer: 6.40

Question: With `Cn1c(COP(=O)(NCCCCC[N+](C)(C)C)N(CCCl)CCCl)cnc1[N+](=O)[O-].[I-]` (stereo not drawn) as the molecule, how does the pIC50 (H-EMC-SS [3]) read?
Answer: 4.59

Question: What about the “Ratio IC50” value (H-EMC-SS [5]) of the same molecule?
Answer: 11

Question: What about the Activity [7] of the same molecule?
Answer: Active

Question: What about the pKd (Aggrecan core protein) of the same molecule?
Answer: 2.37

Question: And the pIC50 (H-EMC-SS [8])?
Answer: 5.62

Question: With `CC[N+](CC)(CC)CCCNP(=O)(OCc1cnc([N+](=O)[O-])n1C)N(CCCl)CCCl.[I-]` (stereo not drawn) as the molecule, how does the pIC50 (H-EMC-SS [3]) read?
Answer: 5.01

Question: And the “Ratio IC50” value (H-EMC-SS [5])?
Answer: 7

Question: And the Activity [7]?
Answer: Active

Question: What about the pKd (Aggrecan core protein) of the same molecule?
Answer: 2.46

Question: And the pIC50 (H-EMC-SS [8])?
Answer: 5.85

Question: With `Cn1c(COP(=O)(NCCCC[N+](C)(C)Cc2ccccc2)N(CCCl)CCCl)cnc1[N+](=O)[O-].[I-]` (stereo not drawn) as the molecule, how does the pIC50 (H-EMC-SS [3]) read?
Answer: 4.74

Question: And the “Ratio IC50” value (H-EMC-SS [5])?
Answer: 10

Question: What about the Activity [7] of the same molecule?
Answer: Active

Question: And the pKd (Aggrecan core protein)?
Answer: 2.28

Question: What about the pIC50 (H-EMC-SS [8]) of the same molecule?
Answer: 5.74

Question: What does the source list for `CC[N+](C)(C)CCCCCNP(=O)(OCc1cnc([N+](=O)[O-])n1C)N(CCCl)CCCl.[I-]` (stereo not drawn)?
Answer: pIC50 (H-EMC-SS [3]): 4.80; Ratio IC50 (H-EMC-SS [5]): 11; Activity [7]: Active; pKd (Aggrecan core protein): 2.45; pIC50 (H-EMC-SS [8]): 5.82

Question: With `Cn1c(COP(=O)(NCCBr)NCCBr)cnc1[N+](=O)[O-]` [EVOFOSFAMIDE] as the molecule, how does the pIC50 (H-EMC-SS [3]) read?
Answer: 5.54

Question: And the “Ratio IC50” value (H-EMC-SS [5])?
Answer: 23

Question: What about the pIC50 (H-EMC-SS [8]) of the same molecule?
Answer: 6.89

Question: With `CC[N+](C)(C)CCCCNP(=O)(OCc1cnc([N+](=O)[O-])n1C)N(CCCl)CCCl.[I-]` (stereo not drawn) as the molecule, how does the pIC50 (H-EMC-SS [3]) read?
Answer: 4.99

Question: What about the “Ratio IC50” value (H-EMC-SS [5]) of the same molecule?
Answer: 7

Question: What about the Activity [7] of the same molecule?
Answer: Active

Question: And the pKd (Aggrecan core protein)?
Answer: 2.69

Question: And the pIC50 (H-EMC-SS [8])?
Answer: 5.82

Question: With `Cn1c(COP(=O)(NCCCCC[N+](C)(C)Cc2ccccc2)N(CCCl)CCCl)cnc1[N+](=O)[O-].[I-]` (stereo not drawn) as the molecule, how does the pIC50 (H-EMC-SS [3]) read?
Answer: 4.54

Question: What about the “Ratio IC50” value (H-EMC-SS [5]) of the same molecule?
Answer: 10

Question: And the Activity [7]?
Answer: Active

Question: And the pKd (Aggrecan core protein)?
Answer: 2.59

Question: And the pIC50 (H-EMC-SS [8])?
Answer: 5.55

Question: With `CC[N+](C)(CCCCCNP(=O)(OCc1cnc([N+](=O)[O-])n1C)N(CCCl)CCCl)Cc1ccccc1.[I-]` (stereo not drawn) as the molecule, how does the pIC50 (H-EMC-SS [3]) read?
Answer: 4.89

Question: What about the “Ratio IC50” value (H-EMC-SS [5]) of the same molecule?
Answer: 16

Question: And the Activity [7]?
Answer: Active

Question: What about the pKd (Aggrecan core protein) of the same molecule?
Answer: 2.46

Question: What about the pIC50 (H-EMC-SS [8]) of the same molecule?
Answer: 6.10

Question: With `CC[N+](C)(CC)CCCCNP(=O)(OCc1cnc([N+](=O)[O-])n1C)N(CCCl)CCCl.[I-]` (stereo not drawn) as the molecule, how does the pIC50 (H-EMC-SS [3]) read?
Answer: 4.87

Question: And the “Ratio IC50” value (H-EMC-SS [5])?
Answer: 6

Question: What about the Activity [7] of the same molecule?
Answer: Active

Question: And the pKd (Aggrecan core protein)?
Answer: 2.30

Question: What about the pIC50 (H-EMC-SS [8]) of the same molecule?
Answer: 5.62
